From ChEMBL document CHEMBL1122320, “1H-2-benzopyran-1-one derivatives, microbial products with pharmacological activity. Relationship between structure and activity in 6-[[1(S)-(3(S),4- dihydro-8-hydroxy-1-oxo-1H-2-benzopyran-3-yl)-3-methylbutyl]-amino]-4(S), 5(S)-dihydroxy-6-oxo-3(S)-ammoniohexanoate” (J Med Chem, 1983)

Key:
Rattus norvegicus [1] = experiment: Gastroprotective activity on stress-induced ulcers in male Wistar rats at 50 mg/kg upon intraperitoneal administration; format: functional
In short: (§1)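 Rats (160-180 g) fasted 24 h, given test compound ip in physiological saline; saline-only controls. After 1 h, restrained in net cage and immersed to xiphisternum in 21 °C water bath for 6 h, then killed and stomachs opened along greater curvature. Hemorrhagic ulceration scored 0-3; % protection = 100 − (treated total rating/saline rating)×100. Five rats per dose.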

Rattus norvegicus [2] = experiment: Gastroprotective activity on stress-induced ulcers in male Wistar rats at 12.5 mg/kg upon intraperitoneal administration; format: functional; in short: as §1
Rattus norvegicus [3] = experiment: Gastroprotective activity on stress-induced ulcers in male Wistar rats at 25 mg/kg upon intraperitoneal administration; format: functional; in short: as §1
Rattus norvegicus [4] = experiment: Gastroprotective activity on stress-induced ulcers in male Wistar rats at 6.25 mg/kg upon intraperitoneal administration; format: functional; in short: as §1
[5] = Lethal dose in mice upon intraperitoneal administration;Value ranges from(131.6-243.4); format: toxicity, organism-based; settings: mouse, in vivo, ip
Rattus norvegicus [6] = experiment: Gastroprotective activity on stress-induced ulcers in male Wistar rats at the specified ip dose of 12.5 mg/kg; format: functional; settings: route intraperitoneal
In short: (§2)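 Male Wistar rats (160-180 g), food-deprived 24 h, given compound ip in physiological saline; saline-only controls. After 1 h, restrained in net cage and immersed to xiphisternum in 21 °C water for 6 h. Stomachs removed and opened along greater curvature, hemorrhagic ulceration scored 0-3. % protection = 100 − (treated total rating / saline rating)×100. Five rats per dose.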

[7] = Lethal dose in mice upon intraperitoneal administration;Value ranges from(5-9.8); format: toxicity, organism-based; settings: mouse, in vivo, ip
Rattus norvegicus [8] = experiment: Gastroprotective activity on stress-induced ulcers in male Wistar rats at 6.25 mg/kg upon intraperitoneal administration;the minimum effective dose = 125 ug/kg (protection 66%); format: functional; in short: as §2

SMILES	Protection (Rattus norvegicus [1])	Protection (Rattus norvegicus [2])	Protection (Rattus norvegicus [3])	Protection (Rattus norvegicus [4])	LD50 [5]	Protection (Rattus norvegicus [6])	LD50 [7]	Protection (Rattus norvegicus [8])
NC(CC(=O)O)C(O)C(O)C(=O)[O-].[Na+] (centres undefined)	43%	0%	23%					
CC(=O)NC1CC(=O)OC1C(OC(C)=O)C(=O)NC(CC(C)C)C1Cc2cccc(OC(C)=O)c2C(=O)O1 (centres undefined)	16%	0%	0%					
CC(=O)NC1CC(=O)OC1C(OC(C)=O)C(=O)NC(CC(C)C)C1Cc2cccc(O)c2C(=O)O1 (centres undefined)	16%	0%	16%					
CC(C)CC(NC(=O)C(O)C(O)C(N)CC(=O)O)C(O)Cc1cccc(O)c1C(=O)[O-].[Na+] (centres undefined)	50%	16%	50%					
COc1cccc2c1C(=O)OC(C(CC(C)C)NC(=O)C(O)C(O)C(N)CC(=O)O)C2 (centres undefined)	83%	66%	83%	50%				
CC(=O)NC1CC(=O)OC1C(O)C(=O)NC(CC(C)C)C1Cc2cccc(O)c2C(=O)O1 (centres undefined)	66%	16%	33%					
CC(C)C[C@H](NC(=O)[C@@H](O)[C@@H](O)[C@@H](N)CC(=O)O)[C@@H]1Cc2cccc(O)c2C(=O)O1	100%	76%	100%	56%	179 mg/kg			
CC(C)CC(NC(=O)C(O)C1OC(=O)CC1N)C1Cc2cccc(O)c2C(=O)O1 (centres undefined)	83%	76%	76%	17%				
CC(C)CC(NC(=O)C(O)C1C=CC(=O)O1)C1Cc2cccc(O)c2C(=O)O1 (centres undefined)	33%	0%	16%					
CC(C)CC(N)C1Cc2cccc(O)c2C(=O)O1.Cl (centres undefined)	33%	16%	33%					
CC(C)CC(NC(=O)C(O)C(O)C(N)CC(N)=O)C1Cc2cccc(O)c2C(=O)O1.Cl (centres undefined)	100%		100%			100%	7 mg/kg	100%
